Assay results: ChEMBL document CHEMBL1123111, “Potential inhibitors of S-adenosylmethionine-dependent methyltransferases. 8. Molecular dissections of carbocyclic 3-deazaadenosine as inhibitors of S-adenosylhomocysteine hydrolase” (1985)

Experiments:
L929 [1] = test: Compound was evaluated for cellular toxicity by [3H]thymidine incorporation into DNA of uninfected L-929 cells after 36h exposure; type: functional, Mus musculus; design: concentration or dose not given beside the values
Procedure, shortened: (§1)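 Uninfected mouse L-929 monolayers (2.5 × 10^6 cells/60-mm dish) exposed to 10 µM compound or no drug in serum-free KU-1 medium for 36 or 72 h. Then pulsed with [3H]thymidine. Cells trypsinized, precipitated in 10% TCA at 4 °C, and precipitates collected on glass-fibre filters. Filters solubilized and counted by liquid scintillation. Incorporation expressed as percent of untreated controls.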

[2] = molecular target: Adenosylhomocysteinase (Bos taurus) (UniProt Q3MHL4); test: Evaluated for the inhibition of bovine liver S-adenosyl-homocysteine hydrolase at concentration 2.0 mM
L929 [3] = test: Ability to inhibit Vaccinia virus plaque formation after 72 hr in monolayer cultures of mouse L-929 cells; type: functional; design: concentration or dose not given beside the values
L929 [4] = test: Compound was evaluated for cellular toxicity by [3H]thymidine incorporation into DNA of uninfected L-929 cells after 72 hr exposure; type: functional, Mus musculus; design: concentration or dose not given beside the values; procedure, shortened: as §1

Adenosylhomocysteinase (Bos taurus), sequence (Q3MHL4 whole entry, looked up): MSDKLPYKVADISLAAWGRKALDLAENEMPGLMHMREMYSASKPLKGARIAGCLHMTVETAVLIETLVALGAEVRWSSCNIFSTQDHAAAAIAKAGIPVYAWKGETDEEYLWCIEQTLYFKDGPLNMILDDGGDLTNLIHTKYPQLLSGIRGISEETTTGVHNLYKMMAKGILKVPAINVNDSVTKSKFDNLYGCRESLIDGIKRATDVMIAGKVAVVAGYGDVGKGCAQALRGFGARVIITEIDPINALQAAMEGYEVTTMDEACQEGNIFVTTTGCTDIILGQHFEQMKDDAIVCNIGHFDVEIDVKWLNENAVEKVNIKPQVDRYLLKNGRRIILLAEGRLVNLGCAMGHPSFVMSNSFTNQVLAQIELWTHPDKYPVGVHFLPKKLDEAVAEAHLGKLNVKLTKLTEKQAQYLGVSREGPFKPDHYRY

Row | SMILES | Control (L929 [1]) | inhibition [2] | Inhibition (L929 [3]) | Control (L929 [4])
1 | Nc1nccc2c1ncn2CC(O)CO (centres undefined) | 88% | 95% | 53% | 138%
2 | Nc1nccc2c1ncn2CCO | 95% | 27% | 33% | 113%
3 | Nc1nccc2c1ncn2C(CO)CCCO (centres undefined) | 91% | 50% | 27% | 140%
4 | Nc1nccc2c1ncn2[C@@H]1C[C@H](CO)[C@@H](O)[C@H]1O [3-DEAZAARISTEROMYCIN A] | 86% |  | 95% | 246%
5 | Nc1nccc2c1ncn2CCCCO | 102% | 12% | 51% | 110%
